High-throughput results (PubChem)
UCH37 inh = inhibitors of human UCH37 deubiquitinase, primary screen, biochemical, Ub-AMC cleavage, fluorescence; purified proteasome/UCH37; inhibition, % (no concentration beside the values); 330,000 tested, 0.33% active; AID 588478, 2011;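 active means mean inhibition over replicate wells above about 20%, limit read from the data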;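 further: 0% = compound-free wells with enzyme and 100% = wells lacking proteasome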
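Assay system: Proteasome-bound UCH37. Buffer or medium: pH 7.4 Tris-HCl (50 mM) with ovalbumin, ATP-MgCl2, DTT. Incubation: 30 min preincubation with enzyme, 25 min cleavage at room temperature. Measured by: fluorescence, ex 355 nm, em 460 nm. Read-out basis: percent inhibition. Control set: wells without proteasome as full block, compound-free enzyme plus substrate as uninhibited.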
Fh CTSL1 inh = Fasciola hepatica cathepsin L1 inhibitors, primary screen, counter-screen for PFM18AAP inhibitor project, biochemical, QFRET, fluorogenic peptide substrate | inhibition, % at 5.96 µM | 300,000 tested, 0.49% active | recombinant F. hepatica cathepsin L1, Z-Leu-Arg-MCA fluorescence;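 active means inhibition above the mean of all tested compounds plus 3 SD, set per screening campaign, cut at about 17% in these data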;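 further: 0% = plate median of test compound wells and 100% = 1 µM Z-Phe-Ala-diazomethylketone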
NRP1-CendR mod = modulators of CendR peptide binding to NRP-1, primary screen, biochemical, fluorescence polarization, uHTS; FAM-RPARPAR peptide binding to NRP-1; inhibition, % at 25 µM; 360,000 tested, 0.85% active;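 active means inhibition or corrected inhibition above about 18%, plus a signal ratio from 0.5 to 1.5, limit read from the data, passing the limit was not always enough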
DAGLB inh = DAGLB lipase inhibitors, primary screen, biochemical, fluorescence, HTS; HEK293T DAGLB membrane lysate, EnzChek fluorogenic substrate; AID 504411, 2011; Diacylglycerol lipase-beta (Homo sapiens), Q8NCG7; 340,000 tested, 0.059% active; inhibition, % at 5.17 µM; in the data active means inhibition above about 34%;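 further: 0% = enzyme with vehicle and 100% = wells lacking enzyme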
Target sequence (Q8NCG7 whole entry, looked up): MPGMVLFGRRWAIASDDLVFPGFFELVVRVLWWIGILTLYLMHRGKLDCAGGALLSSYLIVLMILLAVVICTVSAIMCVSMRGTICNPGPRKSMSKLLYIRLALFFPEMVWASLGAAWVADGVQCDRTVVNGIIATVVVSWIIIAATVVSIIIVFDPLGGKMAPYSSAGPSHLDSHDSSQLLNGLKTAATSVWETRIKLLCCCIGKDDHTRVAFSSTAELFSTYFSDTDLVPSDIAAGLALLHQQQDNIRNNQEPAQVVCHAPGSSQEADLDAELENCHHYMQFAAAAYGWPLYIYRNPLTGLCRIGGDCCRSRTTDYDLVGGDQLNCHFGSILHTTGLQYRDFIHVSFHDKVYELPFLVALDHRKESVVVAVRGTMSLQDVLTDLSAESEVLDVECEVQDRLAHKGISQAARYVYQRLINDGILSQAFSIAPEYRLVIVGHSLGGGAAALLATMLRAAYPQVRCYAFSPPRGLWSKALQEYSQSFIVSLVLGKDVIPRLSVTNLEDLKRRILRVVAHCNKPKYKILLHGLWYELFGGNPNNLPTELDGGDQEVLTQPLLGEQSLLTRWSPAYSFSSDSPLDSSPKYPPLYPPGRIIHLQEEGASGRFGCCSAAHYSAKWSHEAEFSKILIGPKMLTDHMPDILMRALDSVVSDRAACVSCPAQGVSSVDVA
MT1-MMP act inh = blockers of MT1-MMP proenzyme processing, primary screen, HT1080 RFP-PRO-GFP cells, GFP/RFP fluorescence; Matrix metalloproteinase-14 (Homo sapiens), P50281; GFP/RFP ratio fluorescence, overnight; percent of plate control window, DMSO zero; GFP/RFP ratio change, % at 20 µM; 360,000 tested, 0.061% active; AID 651647, 2012;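 active means GFP/RFP ratio change of at least 30% with cell ATP level not reduced by more than half and red fluorescence within 50% of control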
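Assay system: HT1080 RFP-PRO-GFP cells | Dosing: 20 µM single dose, 1% DMSO | Incubation: Cells overnight before dosing, compound overnight, 37 °C, 5% CO2 | Evaluation: GFP/RFP fluorescence ratio | Control set: DMSO-only wells and HT1080 RFP-L50D-GFP cell wells as references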
DAGLB inh conf = DAGLB lipase inhibitors, retest, confirmation, biochemical, fluorescence, HEK293T membranes; shares compounds with DAGLB inh; HEK293T DAGLB membrane lysate, EnzChek fluorogenic substrate; inhibition, % at 5.17 µM; 190 tested, 73% active; AID 504445, 2011;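 active means mean inhibition over triplicate wells above a set limit taken from the primary lipase screen, cut at about 34% in these data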;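 further: 0% = DAGLB with DMSO and 100% = wells lacking DAGLB enzyme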
Starred values were filed as active, the others as inactive. Rows were chosen to be rich in hits. Some 1.5% of all compounds tested hit in one or more screens of this group.

Screening O=C(O)c1[nH]c2ccccc2c1C(c1cc(Cl)cc([N+](=O)[O-])c1O)c1c(C(=O)O)[nH]c2ccccc12 returned UCH37 inh 13, Fh CTSL1 inh -2, NRP1-CendR mod -51, DAGLB inh 37*, MT1-MMP act inh 3 and DAGLB inh conf 32.
For Cc1ccc(S(=O)(=O)/N=C2\C=C(Nc3cccc(C(=O)O)c3)C(=O)c3ccccc32)c(C)c1 the results were Fh CTSL1 inh 46*, NRP1-CendR mod 38*, DAGLB inh 46*, MT1-MMP act inh 21 and DAGLB inh conf 46*.
O=C1CSC(c2cccc(F)c2)N1c1c(F)cccc1F (stereo not drawn) was read as UCH37 inh 1, Fh CTSL1 inh 1, NRP1-CendR mod -3, DAGLB inh -2 and MT1-MMP act inh 4.
CNc1ccc(N=Nc2cccc3ncccc23)cc1 was read as UCH37 inh 2, NRP1-CendR mod 23, DAGLB inh 34*, MT1-MMP act inh 16 and DAGLB inh conf 56*.
O=[N+]([O-])c1ccccc1N/N=C/c1c[nH]c2ccccc12 was read as Fh CTSL1 inh 5, NRP1-CendR mod 2, DAGLB inh 58*, MT1-MMP act inh 5 and DAGLB inh conf 61*.
Screening Cc1ccc2nc(N(CCN(C)C)C(=O)c3cc(Cl)sc3Cl)sc2c1 returned UCH37 inh -1, Fh CTSL1 inh 0, NRP1-CendR mod 22, DAGLB inh -6 and MT1-MMP act inh 3.
COc1cccc(-n2c(SCc3cc(=O)oc4cc(O)c(O)cc34)nc3ccccc3c2=O)c1 was read as UCH37 inh -2, Fh CTSL1 inh -1, NRP1-CendR mod -60, DAGLB inh 40*, MT1-MMP act inh 7 and DAGLB inh conf 20.
`CN1C(=O)C(=NOC(=O)c2ccccc2Br)c2ccccc21` gave UCH37 inh 1.
For Cc1ccc(-n2[nH]c(C)c(/C=N/Nc3ccc([N+](=O)[O-])cc3[N+](=O)[O-])c2=O)cc1C the results were Fh CTSL1 inh 9, NRP1-CendR mod 41*, DAGLB inh 39*, MT1-MMP act inh 17 and DAGLB inh conf 48*.
Cc1[nH]n2c(=O)cc(-c3ccc([N+](=O)[O-])cc3)nc2c1-c1ccccc1 was read as UCH37 inh 2, Fh CTSL1 inh 6, NRP1-CendR mod 7, DAGLB inh 48*, MT1-MMP act inh 9 and DAGLB inh conf 42*.
Screening Cc1cc(Cl)ccc1NC(=O)C(=O)NN=Cc1ccc2c(c1)OCO2 returned UCH37 inh -23.
`CC(=NNC(=O)CNC(=O)c1ccncc1)c1ccco1` gave UCH37 inh 2.
`Cc1ccccc1-n1c(SCc2csc(Nc3ccccc3)n2)nnc1-c1cccnc1` gave UCH37 inh 3, Fh CTSL1 inh -3, NRP1-CendR mod -12, DAGLB inh 0 and MT1-MMP act inh -3.
Screening O=C(Nc1ccc2ccccc2c1)c1cccnc1 returned UCH37 inh 3, Fh CTSL1 inh 1, NRP1-CendR mod 3, DAGLB inh -3 and MT1-MMP act inh -9.
CC(=O)NC(Cc1ccc(F)c(F)c1)C(=O)NC1CCN(C(=O)c2ccc(Cl)cc2)CC1 (stereo not drawn) was read as UCH37 inh 2, Fh CTSL1 inh 6, NRP1-CendR mod 0, DAGLB inh -2 and MT1-MMP act inh 1.
For c1ccc(-[n+]2nc(Nc3cccc4ccccc34)sc2-c2c3ccccc3cc3ccccc23)cc1 the results were UCH37 inh 4, Fh CTSL1 inh 3, NRP1-CendR mod 17, DAGLB inh 43*, MT1-MMP act inh 14 and DAGLB inh conf 41*.
COc1ccc(-c2csc3nc(-c4ccccc4OC)oc(=O)c23)cc1 was read as UCH37 inh -12, Fh CTSL1 inh 6, NRP1-CendR mod -2, DAGLB inh 43*, MT1-MMP act inh -4 and DAGLB inh conf 41*.
COc1cc([C@H]2c3[nH]c4ccccc4c3C[C@H]3C(=O)N4[C@@H](c5cc(OC)c(OC)c(OC)c5)c5[nH]c6ccccc6c5C[C@H]4C(=O)N23)cc(OC)c1OC was read as UCH37 inh 1, Fh CTSL1 inh -3, NRP1-CendR mod -6, DAGLB inh 35*, MT1-MMP act inh 2 and DAGLB inh conf 43*.
COc1ccc(/C=N/Nc2ccc(C(F)(F)F)cc2[N+](=O)[O-])cc1O was read as Fh CTSL1 inh 2, NRP1-CendR mod -2, DAGLB inh 40*, MT1-MMP act inh 14 and DAGLB inh conf 64*.
Screening COCc1nnc(NC(=O)c2cccc(NC(=O)C(C)C)c2)s1 returned UCH37 inh -1, Fh CTSL1 inh 0, NRP1-CendR mod -9, DAGLB inh -1 and MT1-MMP act inh 2.
CC(Sc1ccc(S(=O)(=O)N2CCCCCC2)cn1)C(N)=O (stereo not drawn) was read as UCH37 inh 5, NRP1-CendR mod -5, DAGLB inh 2 and MT1-MMP act inh -1.
Screening Cc1cc(/C=C\c2ccc3cc(N(C)C)ccc3[n+]2C)c(C)n1-c1ccccc1 returned UCH37 inh 9, Fh CTSL1 inh 8, NRP1-CendR mod -133, DAGLB inh 39*, MT1-MMP act inh 15 and DAGLB inh conf 35*.
Screening C/C(=N\Nc1ccc(C)c(Cl)c1)c1cccnc1 returned Fh CTSL1 inh 3, NRP1-CendR mod 3, DAGLB inh -4 and MT1-MMP act inh -3.
COc1cc(/C=C2/C(=O)NN(c3ccc(Cl)c(Cl)c3)C2=O)cc([N+](=O)[O-])c1O was read as UCH37 inh 22*, Fh CTSL1 inh 1, NRP1-CendR mod -83, DAGLB inh 38*, MT1-MMP act inh 5 and DAGLB inh conf 50*.
`CC1=NN(c2ccccc2)C(=O)/C1=C\C=C1/N(C)c2ccccc2C1(C)C` gave UCH37 inh 6, Fh CTSL1 inh 5, NRP1-CendR mod -124, DAGLB inh 40*, MT1-MMP act inh 1 and DAGLB inh conf 61*.
Screening COC(=O)c1ccc(C=Nn2cnnc2)cc1 returned UCH37 inh 4.
